According to ChEMBL document CHEMBL1142148, “Antibiotic susceptibility profile of bifidobacteria as affected by oxgall, acid, and hydrogen peroxide stress” (2007):

Experiments:
[1] = system: Bifidobacterium pseudolongum; assay: Antimicrobial activity against 60 min 1 M HCl-stressed Bifidobacterium pseudolongum ATCC 25562 after 18 hrs; format: functional
Procedure, shortened: (§1)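 Mid-log MRS culture pelleted and resuspended in MRS broth brought to pH 2.0 with 1 M HCl, held anaerobically at 37°C for 60 min, then subcultured in MRS (pH 6.5) for 24 h anaerobically before MIC testing by broth microdilution (as for unstressed cells). Table footnote gives 18 h anaerobic regrowth after the stress. MIC is the median of four repetitions.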

Bifidobacterium longum [2] = assay: Antimicrobial activity against 90 mins hydrogen peroxide-stressed Bifidobacterium longum R0175 after 18 hrs; format: functional
Procedure, shortened: (§2)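 Stress applied for 90 min at 37°C under anaerobic conditions, using MRS (initial pH 6.5) containing H2O2 at each strain's own inhibitory concentration. The H2O2 level was set beforehand by microplate tolerance testing. Challenged cells were regrown in MRS for 24 h (footnote: 18 h) before MIC testing by broth microdilution. Median of four repetitions.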

Bifidobacterium breve [3] = assay: Antimicrobial activity against 60 min 1 M HCl-stressed Bifidobacterium breve ATCC 15700 after 18 hrs; format: functional; procedure, shortened: as §1
Bifidobacterium animalis [4] = assay: Antimicrobial activity against 90 mins oxgall-stressed Bifidobacterium animalis ATCC 27536 after 18 hrs; format: functional
Procedure, shortened: (§3)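 Cells pelleted from mid-log MRS culture and resuspended in MRS (initial pH 6.5) with 0.3% (wt/vol) oxgall for 90 min anaerobically at 37°C. They were then regrown in MRS pH 6.5 for 24 h (footnote: 18 h) anaerobically and tested for MIC by the same broth microdilution assay. Median of four repetitions.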

Bifidobacterium longum [5] = assay: Antimicrobial activity against 90 mins oxgall-stressed Bifidobacterium longum P/N 601377 after 18 hrs; format: functional; procedure, shortened: as §3
Bifidobacterium bifidum [6] = assay: Antimicrobial activity against 90 mins oxgall-stressed Bifidobacterium bifidum BB12 after 18 hrs; format: functional; procedure, shortened: as §3
Bifidobacterium breve [7] = assay: Antimicrobial activity against 60 min 1 M HCl-stressed Bifidobacterium breve R0070 after 18 hrs; format: functional; procedure, shortened: as §1
Bifidobacterium longum [8] = assay: Antimicrobial activity against 60 min 1 M HCl-stressed Bifidobacterium longum ATCC 15707 after 18 hrs; format: functional; procedure, shortened: as §1
Bifidobacterium longum [9] = assay: Antimicrobial activity against 90 mins oxgall-stressed Bifidobacterium longum ATCC 15708 after 18 hrs; format: functional; procedure, shortened: as §3
[10] = system: Bifidobacterium pseudolongum; assay: Antimicrobial activity against 90 mins oxgall-stressed Bifidobacterium pseudolongum ATCC 25562 after 18 hrs; format: functional; procedure, shortened: as §3
Bifidobacterium longum [11] = assay: Antimicrobial activity against 90 mins oxgall-stressed Bifidobacterium longum ATCC 15707 after 18 hrs; format: functional; procedure, shortened: as §3
[12] = system: Bifidobacterium thermophilum; assay: Antimicrobial activity against Bifidobacterium thermophilum ATCC 25866; format: functional
Procedure, shortened: (§4)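 Broth microdilution in MRS plus 0.05% L-cysteine-HCl. Mid-log culture adjusted to OD650 0.1, giving about 2.5 × 10^4 to 5.0 × 10^4 CFU/well, then added to twofold serial dilutions of agent. Plates incubated anaerobically at 37°C for 18 h and read at OD650. MIC is the lowest concentration matching the uninoculated blank OD, taken as the median of four repeats.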

Bifidobacterium longum [13] = assay: Antimicrobial activity against 90 mins hydrogen peroxide-stressed Bifidobacterium longum P/N 601377 after 18 hrs; format: functional; procedure, shortened: as §2
Bifidobacterium animalis [14] = assay: Antimicrobial activity against 90 mins hydrogen peroxide-stressed Bifidobacterium animalis ATCC 27536 after 18 hrs; format: functional; procedure, shortened: as §2
[15] = system: Bifidobacterium pseudolongum; assay: Antimicrobial activity against Bifidobacterium pseudolongum ATCC 25562; format: functional; procedure, shortened: as §4
[16] = system: Bifidobacterium thermophilum; assay: Antimicrobial activity against 90 mins oxgall-stressed Bifidobacterium thermophilum ATCC 25866 after 18 hrs; format: functional; procedure, shortened: as §3
Bifidobacterium longum [17] = assay: Antimicrobial activity against Bifidobacterium longum ATCC 15708; format: functional; procedure, shortened: as §4
Bifidobacterium breve [18] = assay: Antimicrobial activity against 90 mins oxgall-stressed Bifidobacterium breve ATCC 15700 after 18 hrs; format: functional; procedure, shortened: as §3
Bifidobacterium bifidum [19] = assay: Antimicrobial activity against 90 mins hydrogen peroxide-stressed Bifidobacterium bifidum BB12 after 18 hrs; format: functional; procedure, shortened: as §2
[20] = Antimicrobial activity against 60 min 1 M HCl-stressed Bifidobacterium infantis ATCC 15697 after 18 hrs; format: functional, Bifidobacterium longum subsp. infantis; conditions: Bifidobacterium longum; procedure, shortened: as §1
Bifidobacterium bifidum [21] = assay: Antimicrobial activity against 60 min 1 M HCl-stressed Bifidobacterium bifidum R0071 after 18 hrs; format: functional; procedure, shortened: as §1
[22] = Antimicrobial activity against Bifidobacterium infantis ATCC 15697; format: functional, Bifidobacterium longum subsp. infantis; conditions: Bifidobacterium longum; procedure, shortened: as §4
Bifidobacterium longum [23] = assay: Antimicrobial activity against 90 mins hydrogen peroxide-stressed Bifidobacterium longum ATCC 15707 after 18 hrs; format: functional; procedure, shortened: as §2
Bifidobacterium breve [24] = assay: Antimicrobial activity against 90 mins hydrogen peroxide-stressed Bifidobacterium breve ATCC 15700 after 18 hrs; format: functional; procedure, shortened: as §2
Bifidobacterium longum [25] = assay: Antimicrobial activity against 60 min 1 M HCl-stressed Bifidobacterium longum R0175 after 18 hrs; format: functional; procedure, shortened: as §1
Bifidobacterium bifidum [26] = assay: Antimicrobial activity against 90 mins oxgall-stressed Bifidobacterium bifidum R0071 after 18 hrs; format: functional; procedure, shortened: as §3
Bifidobacterium bifidum [27] = assay: Antimicrobial activity against Bifidobacterium bifidum BB12; format: functional; procedure, shortened: as §4
Bifidobacterium bifidum [28] = assay: Antimicrobial activity against 90 mins hydrogen peroxide-stressed Bifidobacterium bifidum R0071 after 18 hrs; format: functional; procedure, shortened: as §2
Bifidobacterium breve [29] = assay: Antimicrobial activity against 90 mins oxgall-stressed Bifidobacterium breve R0070 after 18 hrs; format: functional; procedure, shortened: as §3
Bifidobacterium longum [30] = assay: Antimicrobial activity against 60 min 1 M HCl-stressed Bifidobacterium longum P/N 601377 after 18 hrs; format: functional; procedure, shortened: as §1
Bifidobacterium longum [31] = assay: Antimicrobial activity against Bifidobacterium longum ATCC 15707; format: functional; procedure, shortened: as §4
Bifidobacterium bifidum [32] = assay: Antimicrobial activity against 60 min 1 M HCl-stressed Bifidobacterium bifidum BB12 after 18 hrs; format: functional; procedure, shortened: as §1
[33] = Antimicrobial activity against 90 mins oxgall-stressed Bifidobacterium infantis ATCC 15697 after 18 hrs; format: functional, Bifidobacterium longum subsp. infantis; conditions: Bifidobacterium longum; procedure, shortened: as §3
Bifidobacterium animalis [34] = assay: Antimicrobial activity against Bifidobacterium animalis ATCC 27536; format: functional; procedure, shortened: as §4
Bifidobacterium bifidum [35] = assay: Antimicrobial activity against 90 mins oxgall-stressed Bifidobacterium bifidum ATCC 15696 after 18 hrs; format: functional; procedure, shortened: as §3
Bifidobacterium longum [36] = assay: Antimicrobial activity against Bifidobacterium longum R0175; format: functional; procedure, shortened: as §4
Bifidobacterium longum [37] = assay: Antimicrobial activity against 90 mins hydrogen peroxide-stressed Bifidobacterium longum ATCC 15708 after 18 hrs; format: functional; procedure, shortened: as §2
[38] = system: Bifidobacterium thermophilum; assay: Antimicrobial activity against 90 mins hydrogen peroxide-stressed Bifidobacterium thermophilum ATCC 25866 after 18 hrs; format: functional; procedure, shortened: as §2
Bifidobacterium breve [39] = assay: Antimicrobial activity against Bifidobacterium breve R0070; format: functional; procedure, shortened: as §4
Bifidobacterium longum [40] = assay: Antimicrobial activity against Bifidobacterium longum P/N 601377; format: functional; procedure, shortened: as §4
Bifidobacterium bifidum [41] = assay: Antimicrobial activity against Bifidobacterium bifidum ATCC 15696; format: functional; procedure, shortened: as §4
Bifidobacterium breve [42] = assay: Antimicrobial activity against 90 mins hydrogen peroxide-stressed Bifidobacterium breve R0070 after 18 hrs; format: functional; procedure, shortened: as §2
[43] = system: Bifidobacterium thermophilum; assay: Antimicrobial activity against 60 min 1 M HCl-stressed Bifidobacterium thermophilum ATCC 25866 after 18 hrs; format: functional; procedure, shortened: as §1
Bifidobacterium breve [44] = assay: Antimicrobial activity against Bifidobacterium breve ATCC 15700; format: functional; procedure, shortened: as §4
Bifidobacterium bifidum [45] = assay: Antimicrobial activity against Bifidobacterium bifidum R0071; format: functional; procedure, shortened: as §4
Bifidobacterium longum [46] = assay: Antimicrobial activity against 90 mins oxgall-stressed Bifidobacterium longum R0175 after 18 hrs; format: functional; procedure, shortened: as §3
Bifidobacterium animalis [47] = assay: Antimicrobial activity against 60 min 1 M HCl-stressed Bifidobacterium animalis ATCC 27536 after 18 hrs; format: functional; procedure, shortened: as §1

- MIC [1]: 0.98 mg/L
- MIC (Bifidobacterium longum [2]): 15.6 mg/L
- MIC (Bifidobacterium breve [3]): 250 mg/L
- MIC (Bifidobacterium animalis [4]): 125 mg/L
- MIC (Bifidobacterium longum [5]): 62.5 mg/L
- MIC (Bifidobacterium bifidum [6]): 3.9 mg/L
- MIC (Bifidobacterium breve [7]): 31.2 mg/L
- MIC (Bifidobacterium longum [8]): 62.5 mg/L
- MIC (Bifidobacterium longum [9]): 125 mg/L
- MIC [10]: 125 mg/L
- MIC (Bifidobacterium longum [11]): 125 mg/L
- MIC [12]: 62.5 mg/L
- MIC (Bifidobacterium longum [13]): 125 mg/L
- MIC (Bifidobacterium animalis [14]): 62.5 mg/L
- MIC [15]: 15.6 mg/L
- MIC [16]: 125 mg/L
- MIC (Bifidobacterium longum [17]): 31.2 mg/L
- MIC (Bifidobacterium breve [18]): 31.2 mg/L
- MIC (Bifidobacterium bifidum [19]): 7.8 mg/L
- MIC [20]: 125 mg/L
- MIC (Bifidobacterium bifidum [21]): 31.2 mg/L
- MIC [22]: 125 mg/L
- MIC (Bifidobacterium longum [23]): 7.8 mg/L
- MIC (Bifidobacterium breve [24]): 31.2 mg/L
- MIC (Bifidobacterium longum [25]): 0.98 mg/L
- MIC (Bifidobacterium bifidum [26]): 62.5 mg/L
- MIC (Bifidobacterium bifidum [27]): 15.6 mg/L
- MIC (Bifidobacterium bifidum [28]): 62.5 mg/L
- MIC (Bifidobacterium breve [29]): 62.5 mg/L
- MIC (Bifidobacterium longum [30]): 0.98 mg/L
- MIC (Bifidobacterium longum [31]): 62.5 mg/L
- MIC (Bifidobacterium bifidum [32]): 0.98 mg/L
- MIC [33]: 250 mg/L
- MIC (Bifidobacterium animalis [34]): 3.9 mg/L
- MIC (Bifidobacterium bifidum [35]): 125 mg/L
- MIC (Bifidobacterium longum [36]): 62.5 mg/L
- MIC (Bifidobacterium longum [37]): 31.2 mg/L
- MIC [38]: 15.6 mg/L
- MIC (Bifidobacterium breve [39]): 62.5 mg/L
- MIC (Bifidobacterium longum [40]): 15.6 mg/L
- MIC (Bifidobacterium bifidum [41]): 31.2 mg/L
- MIC (Bifidobacterium breve [42]): 7.8 mg/L
- MIC [43]: 125 mg/L
- MIC (Bifidobacterium breve [44]): 31.2 mg/L
- MIC (Bifidobacterium bifidum [45]): 31.2 mg/L
- MIC (Bifidobacterium longum [46]): 125 mg/L
- MIC (Bifidobacterium animalis [47]): 62.5 mg/L
Compound: CN(C)[C@@H]1C(O)=C(C(N)=O)C(=O)[C@@]2(O)C(O)=C3C(=O)c4c(O)cccc4[C@@](C)(O)[C@H]3C[C@@H]12.Cl [TETRACYCLINE HYDROCHLORIDE]
